Assay results published in ChEMBL document CHEMBL4673214, “Synthesis and antibacterial bioactivities of cationic deacetyl linezolid amphiphiles” (Eur J Med Chem, 2018).

Experiments:
Escherichia coli = test: Antibacterial activity against Escherichia coli ATCC 25922 assessed as reduction in bacterial growth incubated 16 to 20 hrs by CLSI-based broth microdilution method; type: functional; conditions: time 16-20 hrs
Outline: (§1)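 Broth microdilution following CLSI, in cation-adjusted Mueller-Hinton broth. Inoculum from a 4-6 h culture (~10^8 CFU/mL), diluted to ~10^6 CFU/mL. Water stocks were serially diluted in MHB (256 to 0.5 µg/mL) and mixed 1:1 with the inoculum. Plates ran 16-20 h at 37 °C. MIC was read visually. Each concentration was tested in duplicate, and the experiment was repeated at least twice.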

[1] = Solubility of the compound in water at room temperature; type: physicochemical; conditions: buffer
Salmonella enterica = test: Antibacterial activity against Salmonella enterica ATCC 8387 assessed as reduction in bacterial growth incubated for 16 to 20 hrs by CLSI-based broth microdilution method; type: functional; conditions: time 16-20 hrs; outline: as §1
Enterococcus faecalis = test: Antibacterial activity against Enterococcus faecalis ATCC 29212 assessed as reduction in bacterial growth incubated 16 to 20 hrs by CLSI-based broth microdilution method; type: functional; conditions: time 16-20 hrs; outline: as §1
Staphylococcus aureus = test: Antibacterial activity against Staphylococcus aureus ATCC 29213 assessed as reduction in bacterial growth incubated for 16 to 20 hrs by CLSI-based broth microdilution method; type: functional; conditions: time 16-20 hrs; outline: as §1

MIC (Escherichia coli) [µg/mL] | solubility [1] | MIC (Salmonella enterica) [µg/mL] | MIC (Enterococcus faecalis) [µg/mL] | MIC (Staphylococcus aureus) [µg/mL] | Compound
128 | Soluble | 128 | 64 | 32 | CCCCCCCCN(C[C@H]1CN(c2ccc(N3CCOCC3)c(F)c2)C(=O)O1)C(=O)[C@@H](N)CCCCN.Cl.Cl
> 128 | Soluble | > 128 | 16 | 4 | CCCCCCCCCCCCCCCCCC[N+](C)(C)CC(=O)NC[C@H]1CN(c2ccc(N3CCOCC3)c(F)c2)C(=O)O1.[Cl-]
16 | Soluble | 32 | 8 | 8 | CCCCCCCCCCN(C[C@H]1CN(c2ccc(N3CCOCC3)c(F)c2)C(=O)O1)C(=O)[C@@H](N)CCCN=C(N)N.Cl.Cl.Cl
64 | Soluble | 64 | 16 | 16 | CCCCCCCCCN(C[C@H]1CN(c2ccc(N3CCOCC3)c(F)c2)C(=O)O1)C(=O)[C@@H](N)CCCCN.Cl.Cl
> 128 | Soluble | > 128 | 128 | 128 | CCCCCCCN(C[C@H]1CN(c2ccc(N3CCOCC3)c(F)c2)C(=O)O1)C(=O)[C@@H](N)CCCCN.Cl.Cl
64 | Soluble | 64 | 32 | 16 | CCCCCCCCCN(C[C@H]1CN(c2ccc(N3CCOCC3)c(F)c2)C(=O)O1)C(=O)[C@@H](N)CCCN=C(N)N.Cl.Cl.Cl
32 | Soluble | 32 | 16 | 8 | CCCCCCCCC[N+](C)(C)CC(=O)NC[C@H]1CN(c2ccc(N3CCOCC3)c(F)c2)C(=O)O1.[Cl-]
> 128 | Soluble | > 128 | 32 | 16 | CCCCCCCCN(C[C@H]1CN(c2ccc(N3CCOCC3)c(F)c2)C(=O)O1)C(=O)[C@@H](N)CCCN=C(N)N.Cl.Cl.Cl
